Assay: Toxicity liver stage against HepG2, at 10uM
Type: cell-based
Parameters: test concentration 10 uM, cell line HepG2-A16-CD81EGFP
Details: human, HepG2-A16-CD81EGFP cells; read-out: INHIBITION
Summary of the method: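 Uninfected HepG2-A16-CD81EGFP cells, 3 × 10^3 per well, 1536-well, plated on prespotted compound at 10 μM final, parasite-free screening media added to match infected plates; puromycin 10 μM positive, DMSO 0.5% negative; run in parallel with 48 h PbLuc assay at 37 °C, 5% CO2; viability by CellTiter-Glo luminescence, normalized to controls.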

Row | SMILES | cytotoxicity at 10 µM [%]
1 | Cc1n[nH]c(C)c1CC(=O)NCc1ccccc1Cl | 9.87
2 | CCNC(=O)COc1cc(CC)c2c(C)nn(-c3ccc(C)cc3)c2n1 | 0.409
3 | CC(C)CCN1C(=O)c2ccc(C(=O)NCCc3c[nH]cn3)cc2C1=O | -12.5
4 | COCCCNC(=O)Cc1cc(-c2ccc3c(c2)OCO3)on1 | 57.7
5 | N#Cc1ccc(OC2CCN(C(=O)Cc3cccs3)CC2)nc1 | 1.96
6 | CCS(=O)(=O)NCc1nc(C)cc(N2CCOCC2)n1 | -0.978
7 | O=C([C@@H]1COC[C@H]2CN(CC3CCCC3)C[C@H]21)N1CCOCC1 | 14.9
8 | CC(=O)NCC(=O)N1Cc2cc(C#N)ccc2C1c1cnco1 (stereo unspecified) | 1.06
9 | CC(=O)NCc1noc2c1CN(Cc1ccsc1)CC2 | -3.21
10 | O=S(=O)(c1cccnc1)N1C[C@@H]2COC[C@]2(COCC2CC2)C1 | 4.83
11 | Cc1ccc(CN2Cc3c(cnn3C)C(COCC3CC3)C2)s1 (stereo unspecified) | 3.91
12 | COc1ccc(N2CCCC3(C2)CN(c2nncs2)CCO3)cc1 (stereo unspecified) | 4.17
13 | CCc1nn(-c2cc(Oc3cc(C)ccc3C)nc(C)n2)c(N)c1C#N | 58.4
14 | Cn1c(N)c2c(=O)n(C)c(-c3ccc(Cl)cc3Cl)cc2c(C#N)c1=O | -5.43
15 | Cc1ccc(C)c(-c2csc(N)c2C#N)c1 | 5.47
16 | Cc1nnsc1C(=O)N1CCC(c2nc3ccccc3[nH]2)CC1 | 2.5
17 | CCCn1c(NCCc2ccccc2)nc2c(C)nn(C)c2c1=O | 66.4
18 | O=C1CNc2ncnc(Nc3cnn(Cc4ccc(F)cc4)c3)c2N1 | 6.85
19 | Cc1cnc(Nc2cccc(C3CCCN3Cc3cn(C)nc3C)n2)s1 (stereo unspecified) | 13.2
20 | CN(C)c1cc(C2CCCN(C(=O)c3noc4c3CCCC4)C2)ccn1 (stereo unspecified) | -12.3
21 | NCCC(=O)N1CCC2(CC1)CN(C(=O)Cc1ccc(Cl)cc1)CCO2 | 2.24
22 | CC(C)c1cc(NC(=O)CNC2CCc3ncnn3C2)on1 (stereo unspecified) | 4.44
23 | O=C(c1cnc2n1CCCC2)N1CCCC1 | -10.6

Row | SMILES | cytotoxicity at 10 µM [%]
24 | O=c1n(CCNc2cccc3ccccc23)nc2ccccn12 | 0.392
25 | O=S(=O)(N1CCC(n2cccc2)CC1)N1CCCC1c1ccco1 (stereo unspecified) | 12.7
26 | Cc1cnn(C2CCCN(C(=O)c3cc[nH]n3)C2)c1 (stereo unspecified) | -18.3
27 | CCc1noc(C(C)N2CCN(Cc3noc(C4CC4)n3)CC2)n1 (stereo unspecified) | -2.13
28 | CN(c1ncc(S(N)(=O)=O)s1)C1CCc2ccccc2C1 (stereo unspecified) | 11.1
29 | CC(C)Oc1ncccc1CNC(=O)N1CCOCC1 | -40.6
30 | Cc1nc(C)c(S(=O)(=O)NC(=O)c2ccoc2)s1 | -6.91
31 | N#Cc1ncn(CCS(=O)(=O)c2ccccc2)n1 | 1.18
32 | CSc1cc2c(cc1NC(=O)NCCn1ccnc1)OCCO2 | -8.28
33 | CC(C)(C)OC(=O)NCCc1csc(N2CCCC2)n1 | 24.9
34 | Cc1ccsc1C(=O)NC1CCN(c2cnn(C)c2)C1=O (stereo unspecified) | -7.11
35 | CC(C)C(O)C1(CNC(=O)Nc2ccc(CN3CCOC3=O)cc2)CC1 (stereo unspecified) | -5.09
36 | O=C(Nc1ccnc(OC2CCOC2)c1)c1ccccc1Cl (stereo unspecified) | 8.5
37 | COCCNC(=O)Nc1cccc2c1CCN(S(C)(=O)=O)C2 | 7.37
38 | CCc1nccn1C1CCCN(C(=O)c2ccnc(N(C)C)c2)C1 (stereo unspecified) | 0.795
39 | N#CCCCOc1cccnc1NC(=O)Cc1ccccc1F | -2.27
40 | CN(Cc1ccccc1)CC(C)(C)NC(=O)c1cnccn1 | 6.95
41 | Cc1noc(OCc2ccc(C#N)cc2)n1 | -10.2
42 | Cc1cc(SC(C)(C)C)ccc1NC(C)C(=O)NC(N)=O (stereo unspecified) | -5.36
43 | CCc1noc(C(C)SCCS(C)(=O)=O)n1 (stereo unspecified) | 5.5
44 | CC1CN(C)CCN1C(=O)c1ccc(-n2cnnc2)cc1 (stereo unspecified) | 2.84
45 | CC(C)(C)OC(=O)NC(C)(C(N)=O)c1cccc(Cl)c1 (stereo unspecified) | 18.3
46 | Cc1nc(C)c(C(=O)N2CCN(CCOc3ccccc3C)CC2)o1 | 1.72

Row | SMILES | cytotoxicity at 10 µM [%]
47 | CC(NCC(=O)Nc1ccc(N2CCCCCC2)cc1)c1cccs1 (stereo unspecified) | 1.8
48 | CC(=O)NC1CCCN(Cc2ccc(-n3ccnc3)cc2)C1 (stereo unspecified) | -57.4
49 | Cn1ccnc1C(=O)NC[C@@H]1OC[C@H]2CN(S(C)(=O)=O)CC[C@H]21 | -99.3
50 | CNC(=O)c1ncn2c1CN(CCC(C)C)S(=O)(=O)c1ccccc1-2 | -78.8
51 | CCc1ncnc2c1CCN(C(=O)c1cccn1C)CC2 | -73.5
52 | O=C(c1ccncn1)N1C[C@H]2CCC[C@@]2(COCC2CCOCC2)C1 | -79.2
53 | CN(Cc1ccncc1)CC1CCCN(CCc2ccc(Cl)cc2)C1 (stereo unspecified) | 1.06
54 | CN(C)c1cnn(CC(=O)N2CCN(Cc3cccs3)CC2)c(=O)c1 | 1.72
55 | CS(=O)(=O)NCC(=O)N[C@H]1CN(CC2CC2)C[C@@H]1c1ccccc1 | -0.29
56 | Cc1ccc2[nH]c(CNC(=O)C3CC4(CCNCC4)CN3C)nc2c1C (stereo unspecified) | -9.66
57 | CCc1nc(CCn2ccnc2-c2nccn2C)no1 | -50.2
58 | COc1cccc(C(=O)N2CCN(C(=O)CCCc3cn[nH]c3)CC2)c1 | -1.3
59 | COCCc1noc(C2CCCN(c3nc(N)nc4c3CCCC4)C2)n1 (stereo unspecified) | 48.1
60 | CC(=O)N[C@@H]1CN(c2nc(CO)cs2)C[C@H]1c1ccc(C)o1 | -47
61 | Cc1cccn2c(CNC(C)CCc3ccc(O)cc3)cnc12 (stereo unspecified) | 1.95
62 | CN(C)Cc1csc(-c2nccn2Cc2ccsc2)c1 | -2.47
63 | CCN1CC(C(=O)NCc2nn(CC)c3ccccc23)CCC1=O (stereo unspecified) | -5.83
64 | O=C(CO)N1CCCC(N2CCN(c3ccccc3F)CC2)C1 (stereo unspecified) | -49.1
65 | CSc1ccc(CN2CCC(CCC(=O)Nc3ccccc3)CC2)cc1 | 6.8
66 | COc1cccc(N2CCN(C(C(=O)O)c3ccc(OC)nc3)CC2)c1 (stereo unspecified) | 14.5
67 | CCc1nc(NCCc2c(C)nn(CC)c2C)c2cnn(C)c2n1 | 9.33
68 | CCn1cc(CN2CCC(N3CCC(O)CC3)CC2)cc1C#N | 0.371
69 | N[C@H]1CCCN(S(=O)(=O)c2ccc(C(=O)NCC(F)F)cc2)C1 | -0.566

Row | SMILES | cytotoxicity at 10 µM [%]
70 | CCN(CCn1c(=O)oc2ccccc21)CC1CCOCC1 | -8.73
71 | Cc1cc(N2CCC(NC(C)Cc3ccsc3)CC2)nc(N)n1 (stereo unspecified) | 2.22
72 | Cc1cccnc1CC(C)Nc1nc(N)nc2c1CCNC2 (stereo unspecified) | 2.09
73 | Cc1nnsc1C(=O)NCc1cccnc1N1CCCC(O)C1 (stereo unspecified) | 1.91
74 | NC1CCN(C2CCN(c3ccc(-c4ccco4)cc3)CC2)CC1 | 1.03
75 | Cc1ccc(Sc2ccc(CN3CCC4(CC3)NCCNC4=O)o2)cc1 | -6.71
76 | COc1ccccc1OC1CN(C(=O)c2ccccc2C(C)=O)C1 | 7.6
77 | CCCN(CCOC)C(=O)c1cc(Cn2c(C)nc3ccccc32)[nH]n1 | 21.8
78 | Cc1ccnc(NCc2cn3nc(C)sc3n2)n1 | -0.449
79 | Cc1ccnc(NCCSc2nccn2C)n1 | -42
80 | NCC(=O)N1CCCC1c1ccc(C(=O)NCc2ccoc2)s1 (stereo unspecified) | 1.68
81 | Cc1cc(N2CCCN(C(=O)Cc3ccc(O)c(Cl)c3)CC2)ccn1 | -17.3
82 | c1cnc2c(C3CCN(Cc4ccsc4)CC3)n[nH]c2n1 | 1.34
83 | COc1ncc(C2(O)CCN(Cc3ccccc3O)CC2)c(OC)n1 | 2.33
84 | CN(Cc1noc(C(C)(C)C)n1)C1CCCN(c2cccnn2)C1 (stereo unspecified) | -7.96
85 | CCN(CC1CCOC1)C(=O)c1ccc(N2CCOCC2)c(F)c1 (stereo unspecified) | -2.45
86 | Cc1ccnc(NC(=O)c2[nH]nc(C(C)C)c2Br)c1 | 12.9
87 | Clc1ccc(OCCCN2CCOC(Cn3cncn3)C2)cc1 (stereo unspecified) | -10
88 | O=C(NCCNc1cnccn1)N1CCN(Cc2cccnc2)CC1 | 4.07
89 | Cc1noc(C(C)C)c1C(=O)NCCCN1CCCC1 | -13.5
90 | COCC1CC2(CCN(c3ccccn3)CC2)CN1C(C)C (stereo unspecified) | -110
91 | CCC(=O)N1CCC2(CC1)COCCN2Cc1ccc(F)cc1 | -76.5
92 | c1csc(CN2CCO[C@@H]3CN(C4CCOCC4)C[C@@H]3C2)c1 | -157

Row | SMILES | cytotoxicity at 10 µM [%]
93 | Cc1ccc(CN2CCCC3(COCCN(Cc4c[nH]nn4)C3)C2)s1 (stereo unspecified) | -1.31
94 | COCC1CN(C(=O)Cc2ccccn2)Cc2ncnn2C1 (stereo unspecified) | -2.47
95 | CCN1CCC2(C1)CN(S(=O)(=O)c1cn(C)cn1)C2 | -109
96 | c1ccc(-c2ncc3c(n2)C2(CCN(CC4CC4)C2)COC3)cc1 (stereo unspecified) | 0.975
97 | O=C([C@H]1CCCO1)N1CCCC2(COCCN(c3ccccc3)C2)C1 (stereo partly specified) | 13.9
98 | CC(C)NC(=O)C1(CC2CC(c3ccc(F)cc3)=NO2)CCNCC1 (stereo unspecified) | -8.54
99 | Cn1cnc2c1C(COCC1CCOCC1)CN(C(=O)c1ccco1)C2 (stereo unspecified) | -75.5
100 | Cc1csc(CN2CCC[C@]3(C[C@@H](Oc4ccccn4)CO3)C2)n1 | -141
101 | COc1c(CNCc2ccc(C(=O)N3CCCC3)cc2)c(C)nn1C | -3.23
102 | Cc1cccc(CN2C[C@@H]3COC[C@]3(CNC(=O)C3CCC3)C2)c1 | -112
103 | CNC(=O)COC1COC2(CCN(c3ccc(C#N)cc3)CC2)C1 (stereo unspecified) | -75.7
104 | c1ccc(CNCC2Cn3nnc(-c4ccncc4)c3CO2)nc1 (stereo unspecified) | -1.99
105 | CN(C)C1CCC2(CCN(Cc3nccn3C)CC2)c2ccccc21 (stereo unspecified) | 5.64
106 | CCCS(=O)(=O)N1C[C@@H]2CN(Cc3cnn(C)c3)CCO[C@@H]2C1 | 0.835
107 | CN(C)c1ncnc2c1CCN(CC1CCOCC1)CC2 | -69.6
108 | Cc1ccc(C(=O)N2Cc3c(CN4CCCCC4)nn(C)c3C2)cc1C | -2.81
109 | CCS(=O)(=O)N1CCC2(CC1)CC(COC)N(c1ncccn1)C2 (stereo unspecified) | 5.57
110 | COCCN1C[C@@H]2CC[C@H]1CN(C(=O)c1ccc(Cl)cc1)C2 | -8.03
111 | O=C(NC1CCC1)[C@H]1C[C@H]2CN(CC3CC3)C[C@@H]1O2 | 7.55
